In ChEMBL document CHEMBL2057141, “Imidazolopiperazines: lead optimization of the second-generation antimalarial agents” (J Med Chem, 2012):

Assays:
[1] = test system: Plasmodium falciparum; test: Antimalarial activity against Plasmodium falciparum 3D7 after 72 hrs by SYBR green fluorescence assay; format: functional, organism-based; conditions: 3D7, 72 h
Procedure, shortened: (§1)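 P. falciparum grown in O+ erythrocytes, screened in medium without human serum plus 0.5% Albumax II. Twelve-point half-log dilutions up to 10 μM final. 0.3% parasitemia, 2.5% hematocrit; 72 h at 37 °C under low-oxygen gas. Lysis buffer with SYBR Green added, 24 h at 25 °C, fluorescence read at 485/530 nm.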

[2] = test system: Plasmodium falciparum; test: Antimalarial activity against Plasmodium falciparum W2 after 72 hrs by SYBR green fluorescence assay; format: functional, organism-based; conditions: W2, 72 h; procedure, shortened: as §1
[3] = Permeability of the compound by PAMPA; format: ADME
Procedure, shortened: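 PAMPA in 96-well filter plates. Permeated compound quantified by UV absorbance at 260–290 nm. Reported as percentage absorbed.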

[4] = Apparent permeability across apical to basolateral side in human Caco2 cells by LC/MS analysis; format: ADME, cell-based; conditions: Caco-2
Procedure, shortened: (§2)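 Caco-2 monolayers in 96-well format. Compound measured in apical and basolateral chambers by LC/MS, giving Papp in the A–B and B–A directions. Values reported in cm/s × 10⁶.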

[5] = Apparent permeability across basolateral to apical side in human Caco2 cells by LC/MS analysis; format: ADME, cell-based; conditions: Caco-2; procedure, shortened: as §2
[6] = Volume of distribution in Balb/c mouse at 5 mg/kg, iv; format: ADME, organism-based; set-up: dose 5 mg/kg, route intravenous; conditions: in vivo
Procedure, shortened: (§3)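 Male Balb/c mice (n = 3 per group). Compound as a 2.5 mg/mL solution in PEG300/D5W 3:1, filtered. Given by lateral tail vein at 5 mg/kg (2 mL/kg) or orally at 20 mg/kg (8 mL/kg). Six serial 50 μL retro-orbital blood samples to 24 h, heparinized plasma. Plasma extracted with acetonitrile:methanol 3:1 with internal standard, LC-MS/MS. Noncompartmental analysis; F = AUCpo×dose_iv/AUCiv×dose_po.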

[7] = Clearance in Balb/c mouse plasma at 5 mg/kg, iv; format: ADME, organism-based; set-up: dose 5 mg/kg, route intravenous; procedure, shortened: as §3
[8] = Half life in Balb/c mouse at 5 mg/kg, iv; format: ADME, organism-based; set-up: dose 5 mg/kg, route intravenous; conditions: in vivo; procedure, shortened: as §3
[9] = test system: Mus musculus; test: AUC (0 to 24 hrs) in Balb/c mouse at 5 mg/kg, iv; format: ADME, organism-based, Plasma; set-up: time < 24 hr, dose 5 mg/kg, route intravenous; conditions: in vivo; procedure, shortened: as §3
[10] = Cmax in Balb/c mouse at 20 mg/kg, po; format: ADME, organism-based; set-up: dose 20 mg/kg, route oral; conditions: in vivo; procedure, shortened: as §3
[11] = Tmax in Balb/c mouse at 20 mg/kg, po; format: ADME, organism-based; set-up: dose 20 mg/kg, route oral; conditions: in vivo; procedure, shortened: as §3
[12] = Half life in Balb/c mouse at 20 mg/kg, po; format: ADME, organism-based; set-up: dose 20 mg/kg, route oral; conditions: in vivo; procedure, shortened: as §3
[13] = test system: Mus musculus; test: AUC (0 to 24 hrs) in Balb/c mouse at 20 mg/kg, po; format: ADME, organism-based, Plasma; set-up: time < 24 hr, dose 20 mg/kg, route oral; conditions: in vivo; procedure, shortened: as §3
[14] = test system: Mus musculus; test: Oral bioavailability in Balb/c mouse at 20 mg/kg; format: ADME, organism-based; conditions: in vivo; procedure, shortened: as §3
[15] = test system: Plasmodium berghei; test: Antimalarial activity against Plasmodium berghei ANKA expressing GFP infected in NMRI mouse assessed as increase of mouse survival at 30 mg/kg, po administered 24 hrs post infection (reference value: 6 to 7 days); format: functional
[16] = test system: Plasmodium berghei; test: Antimalarial activity against Plasmodium berghei ANKA expressing GFP infected in NMRI mouse assessed as increase of mouse survival at 100 mg/kg, po administered 24 hrs post infection (reference value: 6 to 7 days); format: functional
[17] = test system: Rattus norvegicus; test: (§4) Cmax in Wistar rat at 10 mg/kg, po; format: ADME, organism-based; set-up: dose 10 mg/kg, route oral; conditions: in vivo, BLD = below limit of detection
Procedure, shortened: (§5)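 Rat snapshot PK: two Wistar rats dosed orally at 10 mg/kg, formulated at 2.5 mg/mL in 75% PEG300/25% D5W. Blood (100 μL) taken at 0.5, 1, 3 and 5 h post dose. Plasma pooled by sampling time, then analysed by LC-MS/MS.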

[18] = Metabolic stability in mouse liver microsomes assessed as hepatic extraction ratio by LC/MS/MS analysis; format: ADME, Microsome
Procedure, shortened: (§6)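 Liver microsomes (human, mouse, rat). Compound depletion followed by LC/MS/MS. Loss of parent used to derive in vitro half-life and hepatic extraction ratio.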

[19] = Metabolic stability in mouse liver microsomes assessed as hepatic extraction ratio by LC/MS/MS analysis in presence of CYP; format: ADME, Microsome; procedure, shortened: as §6
[20] = Metabolic stability in rat liver microsomes assessed as hepatic extraction ratio by LC/MS/MS analysis in presence of CYP; format: ADME, Microsome; procedure, shortened: as §6
[21] = Metabolic stability in human liver microsomes assessed as hepatic extraction ratio by LC/MS/MS analysis in presence of CYP; format: ADME, Microsome; procedure, shortened: as §6
[22] = test system: Plasmodium berghei; test: Antimalarial activity against Plasmodium berghei ANKA expressing GFP infected in NMRI mouse assessed as reduction of parasite level in blood at 30 mg/kg, po administered 24 hrs post infection measured after 72 hrs post infection by flow cytometry; format: functional; set-up: scale not given: the % may be the effect or the level left
Procedure, shortened: (§7)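 Female NMRI mice (20–22 g, n=3) are infected i.v. with 2×10^7 P. berghei GFP ANKA-infected erythrocytes. Oral compound in 75% PEG300/25% D5W is given at 10 mL/kg, once at 24 h or daily at 24/48/72 h post-infection. Parasitemia is read by flow cytometry at 72 h (single dose) or 96 h (triple dose). Activity is % reduction of mean parasitemia versus untreated controls.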

[23] = test system: Plasmodium berghei; test: Antimalarial activity against Plasmodium berghei ANKA expressing GFP infected in NMRI mouse assessed as increase of mouse survival at 30 mg/kg, po administered 24 hrs post infection qd for 3 days (reference value: 6 to 7 days); format: functional
[24] = AUC (0 to 5 hrs) in Wistar rat at 10 mg/kg, po; format: ADME, organism-based; set-up: dose 10 mg/kg, route oral; conditions: plasma
[25] = as §4; format: ADME, organism-based; set-up: dose 10 mg/kg, route oral; conditions: Wistar, in vivo; procedure, shortened: as §5
[26] = test system: Rattus norvegicus; test: Dose normalized AUC (0 to 5 hrs) in Wistar rat at 10 mg/kg, po; format: ADME, organism-based; set-up: dose 10 mg/kg, route oral; conditions: in vivo; procedure, shortened: as §5
[27] = test system: Plasmodium berghei; test: Antimalarial activity against Plasmodium berghei ANKA expressing GFP infected in NMRI mouse assessed as reduction of parasite level in blood at 30 mg/kg, po administered 24 hrs post infection qd for 3 days measured after 96 hrs post infection by flow cytometry; format: functional; set-up: scale not given: the % may be the effect or the level left; procedure, shortened: as §7
[28] = test system: Plasmodium berghei; test: Antimalarial activity against Plasmodium berghei ANKA expressing GFP infected in NMRI mouse assessed as reduction of parasite level in blood at 100 mg/kg, po administered 24 hrs post infection measured after 72 hrs post infection by flow cytometry; format: functional; set-up: scale not given: the % may be the effect or the level left; procedure, shortened: as §7

SMILES | EC50 [1] [nM] | EC50 [2] [nM] | permeability [3] [%] | Papp A→B [4] [×10⁻⁶ cm/s] | Papp B→A [5] [×10⁻⁶ cm/s] | hepatic extraction ratio [18] | hepatic extraction ratio [19] | hepatic extraction ratio [20] | hepatic extraction ratio [21] | Survival [15] [days] | Survival [16] [days] | also measured
CC1(C)Cn2c(nc(-c3ccc(F)cc3)c2Nc2ccc(F)cc2)CN1C(=O)CN | 82 | 111 | – | – | – | – | – | – | – | – | – | –
CC1(C)CN(C(=O)CN)Cc2nc(-c3ccc(F)cc3)c(Nc3ccc(F)cc3)n21 | 80 | 76 | – | – | – | – | – | – | – | – | – | –
CC(C)(N)C(=O)N1CCn2c(nc(-c3ccc(F)cc3)c2Nc2ccc(F)cc2)C1(C)C | 10 | 9 | 99.5 | 1.2 | 0.97 | – | – | – | – | – | – | –
Cc1ccc(Nc2c(-c3ccc(F)cc3)nc3n2CCN(C(=O)C(C)(C)N)C3(C)C)cc1 | 2 | 4 | 99.5 | 3.5 | 2.37 | – | – | – | – | 15.3 | 16.7 | Vd [6]: 7.5 L/kg; clearance [7]: 36.1 mL/min/kg; half-life [8]: 18 h; AUC [9]: 7.607 µM·h; Cmax [10]: 1640 nM; Tmax [11]: 1 h; half-life [12]: 14.5 h; AUC [13]: 32.409 µM·h; F [14]: 107%; Cmax [17]: BLD
CC(C)(N)C(=O)N1CCn2c(nc(-c3ccc(F)cc3)c2Nc2ccc(F)c(F)c2)C1(C)C | 13 | 7 | – | – | – | – | – | – | – | – | – | –
CC1(C)NCCn2c1nc(-c1ccc(F)cc1)c2Nc1ccc(F)cc1 | 5 | 5 | 99.9 | – | – | 0.8 | 0.8 | 0.92 | 0.92 | 7 | 9.7 | Vd [6]: 1.2 L/kg; clearance [7]: 25.9 mL/min/kg; half-life [8]: 0.8 h; AUC [9]: 9.09 µM·h; Cmax [10]: 6400 nM; Tmax [11]: 1 h; half-life [12]: 2.95 h; AUC [13]: 19.447 µM·h; F [14]: 53%; Activity [22]: 90%; Survival [23]: 12 days; AUC(0-t) at 4 h [24]: 0.423 µM·h; Cmax [25]: 202 nM; AUC/dose [26]: 0.9 min.ug/ml/(mg/kg)
C[C@H]1[C@H](OC(=O)CCC(=O)O)O[C@@H]2O[C@@]3(C)CC[C@H]4[C@H](C)CC[C@@H]1[C@@]24OO3 [ARTESUNATE] | – | – | – | – | – | – | – | – | – | 5.8 | 7 | Activity [22]: 95.6%; Activity [27]: 99%; Survival [23]: 12.2 days
CCN(CC)CCCC(C)Nc1ccnc2cc(Cl)ccc12 (stereo not drawn) [CHLOROQUINE] | – | – | – | – | – | – | – | – | – | 9 | 12.5 | Activity [22]: 99.5%; Activity [28]: 99.6%; Activity [27]: 99.8%; Survival [23]: 13.6 days

Continued, in another order:

EC50 [1] [nM] | EC50 [2] [nM] | permeability [3] [%] | Papp A→B [4] [×10⁻⁶ cm/s] | Papp B→A [5] [×10⁻⁶ cm/s] | hepatic extraction ratio [18] | hepatic extraction ratio [19] | hepatic extraction ratio [20] | hepatic extraction ratio [21] | SMILES | Survival [15] [days] | Survival [16] [days] | also measured
161 | 178 | 99.5 | 8.2 | 2.36 | 0.8 | 0.87 | 0.96 | 0.79 | Cc1ccc(Nc2c(-c3ccc(F)cc3)nc3n2CCNC3)cc1 | – | – | –
1080 | 1170 | 80.9 | 15 | 14.4 | 0.7 | 0.66 | 0.95 | 0.44 | Cc1ccc(Nc2c(-c3ccc(F)cc3)nc3n2CC(=O)NC3)cc1 | – | – | –
138 | 136 | – | – | – | 0.72 | 0.72 | – | – | Cc1ccc(Nc2c(-c3ccc(F)cc3)nc3n2CC(=O)NC3(C)C)cc1 | – | – | –
13 | 13 | 99.9 | 15.6 | 6.96 | 0.77 | 0.87 | 0.93 | 0.88 | Cc1ccc(Nc2c(-c3ccc(F)cc3)nc3n2CCNC3(C)C)cc1 | – | – | –
